Key:
[1] = biological target: Peptidyl-prolyl cis-trans isomerase FKBP1A (Rattus norvegicus, UniProt Q62658); test: In vitro inhibition of rotamase activity of FK506 binding protein 12
Mus musculus [2] = test: Concurrent % recovery of striatal dopaminergic innervation relative to MPTP-treated mice after subcutaneous administration at dose of 4 mg/kg.; type: functional, organism-based; design: dose 4 mg/kg
Method in brief: (§1)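 Mice lesioned with the dopaminergic neurotoxin MPTP, following an earlier-described protocol. The endpoint is striatal dopaminergic innervation. Drug is given either concurrently with MPTP or after the lesion. Values are expressed as % recovery relative to MPTP-lesioned animals that received no test drug.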

Mus musculus [3] = test: Post-MPTP % recovery of striatal dopaminergic innervation relative to MPTP-treated mice after peroral administration at dose of 10 mg/kg; type: functional, organism-based; design: dose 10 mg/kg; method in brief: as §1

Sequence of Peptidyl-prolyl cis-trans isomerase FKBP1A (Q62658 whole entry): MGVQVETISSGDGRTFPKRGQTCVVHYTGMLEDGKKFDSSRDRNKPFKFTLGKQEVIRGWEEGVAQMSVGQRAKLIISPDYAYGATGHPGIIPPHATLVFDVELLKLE

Row | SMILES | Ki [1] [nM] | Recovery (Mus musculus [2]) [%] | Recovery (Mus musculus [3]) [%]
1 | CCC(C)(C)C(=O)C(=O)N1CCCC[C@H]1C(=O)CCCCc1ccccc1 | 790 |  | 
2 | CCC(C)(C)C(=O)C(=O)N1CCC[C@H]1C(=O)CCCCc1ccccc1 | 30 | 22.5 | 
3 | CCC(C)(C)C(=O)C(=O)N1CCC[C@H]1C(=O)OCCCc1cccnc1 [GPI-1046] | 7.5 | 39 | 35
4 | CCCCC(=O)[C@@H]1CCCCN1C(=O)C(=O)C(C)(C)CC | 3400 |  | 
5 | CCC(C)(C)C(=O)C(=O)N1CCCC[C@H]1C(=O)CCCc1ccccc1 | 10000 |  | 
6 | CCC(C)(C)C(=O)C(=O)N1CCC[C@H]1C(=O)CCCCc1ccc(O)cc1 | 240 |  | 33.5
7 | CC(C)(C)C(=O)C(=O)N1CCC[C@H]1C(=O)CCCc1ccccc1 | 180 | 34 | 35
8 | CCCCC(=O)[C@@H]1CCCN1C(=O)C(=O)C(C)(C)CC | 2000 |  | 
9 | O=C(C(=O)N1CCC[C@H]1C(=O)CCCCc1ccccc1)c1ccccc1 | 10000 |  | 
10 | O=C(C(=O)N1CCC[C@H]1C(=O)CCCCc1ccccc1)C1CCCCC1 | 310 | 37.6 | 62.2
11 | CC(C)(C)C(=O)C(=O)N1CCCC[C@H]1C(=O)CCCCCc1ccccc1 | 290 | 50 | 36
12 | CCC(C)(C)C(=O)C(=O)N1CCCC[C@H]1C(=O)CCCCCc1cccnc1 | 900 |  | 
13 | CCC(C)(C)C(=O)C(=O)N1CCC[C@H]1C(=O)CCCCCc1ccccc1 | 3800 | 46 | 48
14 | CCC(C)(C)C(=O)C(=O)N1CCC[C@H]1C(=O)CCCCc1cccnc1 |  | 38 | 34
15 | CCC(C)(C)C(=O)C(=O)N1CCCC[C@H]1C(=O)CCCCCc1ccccc1 | 3000 | 46.3 | 
16 | CCC(C)(C)C(=O)C(=O)N1CCC[C@H]1C(=O)CCCC(c1ccc(F)cc1)c1ccc(F)cc1 | 460 | 41 | 54
17 | CCC(C)(C)C(=O)C(=O)N1CCC[C@H]1C(=O)CCCCc1c(F)c(F)c(C(F)(F)F)c(F)c1F | 130 | 7 | 27
